Reference: ChEMBL document CHEMBL1125292, “Synthesis of novel 2-phenyl-2H-pyrazolo[4,3-c]isoquinolin-3-ols: topological comparisons with analogues of 2-phenyl-2,5-dihydropyrazolo[4,3-c]quinolin-3(3H)-ones at benzodiazepine receptors” (J Med Chem, 1992)

Biological target: GABA-A receptor; anion channel
Test: Concentration to inhibit [3H]flunitrazepam binding to rat cerebral cortical membrane
In short: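 Rat cerebral cortex homogenized in 50 mM Tris-HCl pH 7.4, centrifuged 20000g 20 min at 4 °C, washed three times, resuspended in 50 volumes. Triplicate incubations with [3H]flunitrazepam (~1 nM final) at 4 °C for 120 min, ended by GF/B filtration and ice-cold buffer washes. Nonspecific binding defined with 10 μM unlabeled flunitrazepam.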

Sc1c2ncc3ccccc3c2nn1-c1ccccc1
IC50: > 2000 nM

COc1ccc(-n2[nH]c3c(ncc4ccccc43)c2=O)cc1
IC50: > 2000 nM

O=c1c2ncc3ccccc3c2[nH]n1-c1ccc(F)cc1
IC50: > 2000 nM

c1ccc2c(c1)cnc1c3ccccc3[nH]c21
IC50: > 2000 nM

Clc1c2ncc3ccccc3c2nn1-c1ccccc1
IC50: > 2000 nM

Oc1c2ncc3ccccc3c2nn1-c1ccc(Cl)cc1
IC50: > 2000 nM

[O-]c1c2c(nn1-c1ccc(F)cc1)c1ccccc1c[n+]2Cc1ccccc1
IC50: > 2000 nM

O=c1c2ncc3ccccc3c2[nH]n1-c1ccccc1
IC50: > 2000 nM

[O-]c1c2c(nn1-c1ccccc1)c1ccccc1c[n+]2Cc1ccccc1
IC50: > 2000 nM

COc1ccc(-n2nc3c4ccccc4[nH]cc-3c2=O)cc1
IC50: 0.9 nM

COc1ccc(-n2nc3c4ccccc4c[n+](Cc4ccccc4)c3c2[O-])cc1
IC50: > 2000 nM

[O-]c1c2c(nn1-c1ccc(Cl)cc1)c1ccccc1c[n+]2Cc1ccccc1
IC50: > 2000 nM
